Source: ChEMBL document CHEMBL2150969, “Design, synthesis and biological evaluation of nuclear receptor-degradation inducers” (Bioorg Med Chem, 2011)
Blank lines part the entries; values can stand above or below the compound they belong to. Calls of active or inactive are those of the source. The calls are words filed in the database; no cut-off is given here.

What was measured:
[1] = system: HT-1080; test: Induction of CRABP-2 degradation in human HT1080 cells at 10 uM after 24 hrs by Western blot analysis; assay type: functional, cell-based
Outline: (§1)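 HT-1080 cells were grown in RPMI 1640 with 10% heat-inactivated FBS at 37 °C under 5% CO2. Cells (1×10^6) were treated, then lysed in SDS buffer and protein was equalized by BCA. Lysates ran on 10-20% SDS-PAGE and went to PVDF, blocked with 5% skim milk/TBS-T. Blots were probed with anti-CRABP-II or anti-RARα plus β-actin, HRP secondaries, and ECL detection.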

[2] = biological target: Baculoviral IAP repeat-containing protein 2 (Homo sapiens) (UniProt Q13490); test: Induction of FLAG-tagged cIAP1 expressed in human HT1080 cells assessed as RARalpha degradation at 10 uM after 24 hrs by Western blot analysis; assay type: cell-based; settings: HT-1080; outline: as §1
Baculoviral IAP repeat-containing protein 2 (Homo sapiens), sequence (Q13490 whole entry): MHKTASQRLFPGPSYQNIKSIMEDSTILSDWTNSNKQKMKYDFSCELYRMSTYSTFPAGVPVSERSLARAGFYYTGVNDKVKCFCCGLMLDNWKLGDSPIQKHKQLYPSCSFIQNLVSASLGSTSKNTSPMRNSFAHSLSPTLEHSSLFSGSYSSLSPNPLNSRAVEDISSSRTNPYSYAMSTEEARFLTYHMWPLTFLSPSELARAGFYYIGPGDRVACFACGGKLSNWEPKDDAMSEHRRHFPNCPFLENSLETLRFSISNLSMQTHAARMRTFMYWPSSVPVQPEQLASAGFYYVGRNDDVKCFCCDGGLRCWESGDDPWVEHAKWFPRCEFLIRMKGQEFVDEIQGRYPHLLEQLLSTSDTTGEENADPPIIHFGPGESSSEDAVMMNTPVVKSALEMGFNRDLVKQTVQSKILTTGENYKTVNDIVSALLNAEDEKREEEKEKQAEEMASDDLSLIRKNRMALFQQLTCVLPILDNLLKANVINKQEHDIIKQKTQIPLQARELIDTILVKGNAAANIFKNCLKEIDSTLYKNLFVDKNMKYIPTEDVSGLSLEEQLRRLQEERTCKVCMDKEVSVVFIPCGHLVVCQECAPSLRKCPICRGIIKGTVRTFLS

[3] = system: MCF7; test: Induction of ERalpha degradation in human MCF7 cells at 30 uM after 24 hrs by Western blot analysis; assay type: functional, cell-based
Outline: (§2)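 MCF-7 cells were kept in D-MEM with 10% FBS and penicillin/streptomycin, with 2 nM E2 as physiological agonist, at 37 °C under 5% CO2. Cells (1×10^6) were treated, lysed in SDS buffer and protein was BCA-normalized. Lysates ran on 10-20% SDS-PAGE and PVDF, blocked with 5% skim milk, then probed with rabbit polyclonal anti-ERα (1:200) and β-actin. Detection used HRP secondaries and ECL.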

[4] = biological target: Baculoviral IAP repeat-containing protein 2 (Homo sapiens) (UniProt Q13490); test: Induction of FLAG-tagged cIAP1 expressed in human HT1080 cells assessed as RARalpha degradation after 24 hrs by Western blot analysis; assay type: cell-based; settings: HT-1080; outline: as §1
[5] = biological target: Baculoviral IAP repeat-containing protein 2 (Homo sapiens) (UniProt Q13490); test: Induction of FLAG-tagged cIAP1 expressed in human HT1080 cells assessed as RARalpha degradation at 10 uM after 6 hrs by Western blot analysis in presence of proteasome inhibitor MG132 added 30 mins prior to compound treatment; assay type: cell-based; settings: HT-1080; outline: as §1
[6] = biological target: Baculoviral IAP repeat-containing protein 2 (Homo sapiens) (UniProt Q13490); test: Induction of FLAG-tagged cIAP1 expressed in human HT1080 cells assessed as CRABP-2 degradation at 1 to 30 uM after 24 hrs by Western blot analysis; assay type: cell-based; settings: HT-1080; outline: as §1
[7] = biological target: Baculoviral IAP repeat-containing protein 2 (Homo sapiens) (UniProt Q13490); test: Induction of FLAG-tagged cIAP1 expressed in human HT1080 cells assessed as RARalpha degradation at 10 uM after 6 hrs by Western blot analysis in presence of RAR antagonist LE540 added 30 mins prior to compound treatment; assay type: functional, cell-based; settings: HT-1080; outline: as §1
[8] = biological target: Baculoviral IAP repeat-containing protein 2 (Homo sapiens) (UniProt Q13490); test: Induction of cIAP1-mediated ERalpha degradation in human MCF7 cells at 1 to 30 uM after 24 hrs by Western blot analysis; assay type: cell-based; outline: as §2
[9] = biological target: Baculoviral IAP repeat-containing protein 2 (Homo sapiens) (UniProt Q13490); test: Induction of cIAP1-mediated AR degradation in human MCF7 cells at 30 uM after 24 hrs by Western blot analysis relative to control; assay type: cell-based
Outline: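 MCF-7 cells were grown in D-MEM with 10% FBS, penicillin/streptomycin and 10 nM DHT at 37 °C under 5% CO2. Cells (1×10^6) were treated, lysed in SDS buffer, and equal protein (by BCA) was run on 10-20% SDS-PAGE and transferred to PVDF. Blots were blocked in 5% skim milk/TBS-T, probed with mouse monoclonal anti-AR (1:200) and β-actin antibody, and read by ECL.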

[10] = system: HT-1080; test: Induction of RARalpha degradation in human HT1080 cells at 10 uM after 24 hrs by Western blot analysis; assay type: functional, cell-based; outline: as §1
[11] = biological target: Baculoviral IAP repeat-containing protein 2 (Homo sapiens) (UniProt Q13490); test: Induction of cIAP1-mediated ERalpha degradation in human MCF7 cells at 30 uM after 24 hrs by Western blot analysis; assay type: cell-based; outline: as §2
[12] = biological target: Baculoviral IAP repeat-containing protein 2 (Homo sapiens) (UniProt Q13490); test: Induction of FLAG-tagged cIAP1 expressed in human HT1080 cells assessed as RARalpha degradation at 30 uM after 24 hrs by Western blot analysis; assay type: cell-based; settings: HT-1080; outline: as §1

Activity [2]: inactive
Compound: CC1=C(/C=C/C(C)=C/C=C/C(C)=C/C(=O)O)C(C)(C)CC/C1=N\OCC(=O)NCCOCCOCCOC(=O)[C@H](CC(C)C)NC(=O)[C@@H](O)[C@H](N)Cc1ccccc1
Activity [1]: Active

Compound: C[C@]12CC[C@@H]3c4ccc(O)cc4CC[C@H]3[C@@H]1CCC2=O
Activity [3]: inactive

Activity [4]: Dose-dependent effect
Activity [5]: inactive
Activity [6]: inactive
Activity [7]: inactive
Compound: CC(C)C[C@H](NC(=O)[C@@H](O)[C@H](N)Cc1ccccc1)C(=O)NCCOCCOCCOCC(=O)NCCCOc1cc(/C=C/C(=O)c2cc(C(C)(C)C)cc(C(C)(C)C)c2)ccc1C(=O)O

Activity [8]: inactive
Compound: CC(C)C[C@H](NC(=O)CCCc1ccccc1)C(=O)NCCOCCOCCNC(=O)CO/N=C1\CC[C@H]2[C@@H]3CCc4cc(O)ccc4[C@H]3CC[C@]12C

Compound: CC(C)C[C@H](NC(=O)[C@@H](O)[C@H](N)Cc1ccccc1)C(=O)NCCOCCOCCOCC(=O)O[C@H]1CC[C@H]2[C@@H]3CC[C@H]4CC(=O)CC[C@]4(C)[C@H]3CC[C@]12C
Activity [9]: Active

Compound: CC(C)C[C@H](NC(=O)CCCc1ccccc1)C(=O)NCCOCCOCCOCC(=O)NCCCOc1cc(/C=C/C(=O)c2cc(C(C)(C)C)cc(C(C)(C)C)c2)ccc1C(=O)O
Activity [10]: inactive

Activity [11]: Active
Compound: CC(C)C[C@H](NC(=O)[C@@H](O)[C@H](N)Cc1ccccc1)C(=O)NCCOCCOCCNC(=O)CO/N=C1\CC[C@H]2[C@@H]3CCc4cc(O)ccc4[C@H]3CC[C@]12C

Activity [9]: Active
Activity [12]: inactive
Activity [11]: inactive
Compound: CNC(=O)[C@H](CC(C)C)NC(=O)[C@@H](O)[C@H](N)Cc1ccccc1
